Data as given in ChEMBL document CHEMBL2331556, “Evidence for the involvement of descending pain-inhibitory mechanisms in the antinociceptive effect of hecogenin acetate” (J Nat Prod, 2013).
Activity calls are given as the source filed them.

Legend:
[1] = test system: Mus musculus; assay: Antinociceptive activity in Swiss webster mouse assessed as increase in latency response at 5 mg/kg sc administered 40 mins prior to test measured for 3 hrs by warm water-tail flick test; format: functional, organism-based; design: dose 5 mg/kg
Method in brief: (§1)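 Mice habituated to a restraint cylinder 20 min/day for 5 days. Tail tip (2 cm) immersed in 50 ± 0.5 °C water; tail-withdrawal latency recorded, 16 s cut-off. Latency taken at baseline and up to 7 h after dosing. Vehicle Tween 20 5%. Means ± SEM, n = 6 mice/group; repeated-measures two-way ANOVA with Bonferroni post hoc.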

[2] = test system: Mus musculus; assay: Toxicity in Swiss webster mouse assessed as decrease in time stayed on rotarod at 10 mg/kg, ip measured after 30 mins by rotarod test; format: organism-based; design: dose 10 mg/kg, route intraperitoneal; conditions: in vivo, 0.5 h
[3] = test system: Mus musculus; assay: Activation of neurons in Swiss webster mouse periaqueductal gray assessed as increase in number of Fos-positive cells at 5 to 40 mg/kg, ip measured after 2 hrs by immunohistochemical analysis; format: functional, organism-based
Method in brief: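 Mice given 5, 10, 20 or 40 mg/kg ip or vehicle, perfused 2 h later. Frozen 20 μm transverse periaqueductal gray sections: PBS washes, 0.1 M glycine, blocked in 1% BSA, overnight rabbit anti-Fos, then 1 h Alexa Fluor 594 anti-rabbit. No-primary control included. Fos-positive cells counted; n = 6/group; ANOVA with Tukey post hoc.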

[4] = test system: Mus musculus; assay: Antinociceptive activity in Swiss webster mouse assessed as latency response at 40 mg/kg, ip administered 30 mins after 2 mg/kg, ip KATP channel blocker, glibenclamide challenge measured up to 7 hrs by warm water-tail flick test; format: functional, organism-based; method in brief: as §1
[5] = test system: Mus musculus; assay: Antinociceptive activity in Swiss webster mouse assessed as latency response at 40 mg/kg, ip administered 5 mins after 3 mg/kg, sc delta-opioid receptor antagonist, naltrindole challenge measured up to 7 hrs by warm water-tail flick test; format: functional, organism-based; method in brief: as §1
[6] = test system: Mus musculus; assay: Antinociceptive activity in Swiss webster mouse assessed as latency response at 40 mg/kg, ip administered 15 mins after 0.5 mg/kg, sc kappa-opioid receptor antagonist, nor-BNI challenge measured up to 7 hrs by warm water-tail flick test; format: functional, organism-based; method in brief: as §1
[7] = test system: Mus musculus; assay: Antinociceptive activity in Swiss webster mouse assessed as latency response at 40 mg/kg, ip administered 30 mins prior to 1 mg/kg, ip mu-opioid receptor antagonist, CTOP challenge measured up to 7 hrs by warm water-tail flick test; format: functional, organism-based; method in brief: as §1
[8] = test system: Mus musculus; assay: Antinociceptive activity in Swiss webster mouse assessed as latency response at 40 mg/kg, ip administered 15 mins after 5 mg/kg, ip nonselective opioid receptor antagonist, naloxone challenge measured up to 7 hrs by warm water-tail flick test; format: functional, organism-based; method in brief: as §1
[9] = test system: Mus musculus; assay: Toxicity in Swiss webster mouse assessed as effect on motor performance at 40 mg/kg, ip measured after 30 mins by rotarod test; format: organism-based; design: dose 40 mg/kg, route intraperitoneal; conditions: in vivo, 0.5 h
Method in brief: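 Rotarod. Mice pre-selected 24 h earlier; those failing to stay on the bar for two consecutive 120 s periods were excluded. Dosing ip: test agent 40 mg/kg, or vehicle (Tween 20 5%, 200 μL). Time on rod recorded up to 120 s and reported as group mean time (s). n = 6/group; ANOVA with Tukey post hoc.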

[10] = test system: Mus musculus; assay: Antinociceptive activity in ip dosed Swiss webster mouse assessed as increase in latency response […] by warm water-tail flick test; format: functional, organism-based

CN1CC[C@]23c4c5ccc(O)c4O[C@H]2[C@@H](O)C=C[C@H]3[C@H]1C5
Activity [1]: Active

CN1C(=O)CN=C(c2ccccc2)c2cc(Cl)ccc21 [DIAZEPAM]
Activity [2]: Toxic

CC(=O)O[C@H]1CC[C@@]2(C)[C@@H](CC[C@@H]3[C@@H]2CC(=O)[C@]2(C)[C@@H]4[C@H](C[C@@H]32)O[C@]2(CC[C@@H](C)CO2)[C@H]4C)C1 [HECOGENIN ACETATE]
Activity [3]: Active | Activity [4]: inactive | Activity [5]: inactive | Activity [6]: inactive | Activity [7]: inactive | Activity [8]: inactive | Activity [9]: Non-toxic | Activity [10]: Dose-dependent effect
